# Source: ChEMBL document CHEMBL1139764, “Design, synthesis, and structure-activity relationship studies of new phenolic DNA gyrase inhibitors” (2007)
# Assays:
# [1] = test system: Escherichia coli; assay: Inhibition of Escherichia coli D110 DNA gyrase after 30 mins by supercoiling assay
# [2] = test system: Staphylococcus aureus; assay: Antibacterial activity against methicillin and quinolones-resistant Staphylococcus aureus Smith QR54 by twofold agar dilution method; format: functional
# Outline: (§1)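 MIC read as lowest inhibitory level in twofold serial dilutions in Müller–Hinton agar; each spot inoculated with 10^4 CFU.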
# [3] = test system: Staphylococcus epidermidis; assay: Antibacterial activity against Staphylococcus epidermidis ATCC 14990 by twofold agar dilution method; format: functional
# Outline: (§2)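 Twofold serial dilutions in Müller–Hinton agar with an inoculum of 10^4 CFU per spot. The read-out is the minimal inhibitory concentration (MIC).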
# [4] = test system: Enterococcus faecium; assay: Antibacterial activity against ampicillin, trimethoprim and vancomycin-resistant Enterococcus faecium vanA E23-8 by twofold agar dilution method; format: functional; outline: as §1
# [5] = test system: Streptococcus pyogenes; assay: Antibacterial activity against Streptococcus pyogenes beta-15 by agar dilution method; format: functional; outline: as §2
# [6] = test system: Staphylococcus aureus; assay: Antibacterial activity against Staphylococcus aureus Smith by twofold agar dilution method; format: functional; outline: as §1
# [7] = test system: Staphylococcus aureus; assay: Antibacterial activity against novobiocin R144I-resistant Staphylococcus aureus ATCC 25923 by agar dilution method; format: functional; outline: as §1
# [8] = test system: Staphylococcus aureus; assay: Antibacterial activity against erythromycin, methicillin and trimethoprim-resistant Staphylococcus aureus Smith 744 by twofold agar dilution method; format: functional; outline: as §1
# [9] = test system: Staphylococcus aureus; assay: Antibacterial activity against Staphylococcus aureus ATCC 25923 by twofold agar dilution method; format: functional; outline: as §1
structure (smiles),measurement,setting,value
COc1ccc(N2C(=O)c3c(C)c(OC)cc(O)c3C2c2ccco2)cc1 (centres undefined),Activity,[1],> 63 µg/mL
Oc1ccc(Cl)cc1CNc1ccc(Cl)cc1,MIC,[2],16 µg/mL
same,Activity,[1],5 µg/mL
same,MIC,[3],16 µg/mL
same,MIC,[4],16 µg/mL
same,MIC,[5],16 µg/mL
same,MIC,[6],16 µg/mL
same,MIC,[7],16 µg/mL
same,MIC,[8],16 µg/mL
same,MIC,[9],16 µg/mL
COc1cc(O)c2c(c1C)C(=O)N1c3ccc(Cl)cc3CC[C@H]21,MIC,[2],32 µg/mL
same,Activity,[1],0.25 µg/mL
same,MIC,[3],32 µg/mL
same,MIC,[4],> 32 µg/mL
same,MIC,[5],> 32 µg/mL
same,MIC,[6],> 32 µg/mL
same,MIC,[7],16 µg/mL
same,MIC,[9],> 32 µg/mL
COc1ccc(N2C(=O)c3c(C)c(OC)cc(O)c3C2CC(C)=O)cc1 (centres undefined),Activity,[1],> 63 µg/mL
COc1ccc(N2C(=O)c3c(C)c(OC)cc(O)c3C2c2ccc(CC#N)s2)cc1 (centres undefined),Activity,[1],36 µg/mL
COc1cc(O)c2c(c1C)C(=O)N(c1ccc3[nH]ncc3c1)C2,Activity,[1],1 µg/mL
COc1ccc(N2C(=O)c3c(C)c(OC)cc(O)c3C2C(Cl)C(C)=O)cc1 (centres undefined),Activity,[1],63 µg/mL
COc1cc(O)c2c(c1Br)C(=O)N1c3ccccc3COC21 (centres undefined),MIC,[2],2 µg/mL
same,Activity,[1],0.5 µg/mL
same,MIC,[3],> 2 µg/mL
same,MIC,[4],> 32 µg/mL
same,MIC,[5],8 µg/mL
same,MIC,[6],2 µg/mL
same,MIC,[7],2 µg/mL
same,MIC,[8],4 µg/mL
same,MIC,[9],2 µg/mL
COc1ccc(N2C(=O)c3c(C)c(OC)cc(O)c3C2Sc2ncc[nH]2)cc1 (centres undefined),Activity,[1],4 µg/mL
C=CCC1c2c(O)cc(OC)c(C)c2C(=O)N1c1ccc(OC)cc1 (centres undefined),Activity,[1],2 µg/mL
COc1cc(O)c2c(c1C)C(=O)N1c3ccc(C)cc3COC21 (centres undefined),MIC,[2],16 µg/mL
same,Activity,[1],0.25 µg/mL
same,MIC,[3],2 µg/mL
same,MIC,[4],> 32 µg/mL
same,MIC,[5],> 32 µg/mL
same,MIC,[6],16 µg/mL
same,MIC,[7],16 µg/mL
same,MIC,[8],32 µg/mL
same,MIC,[9],32 µg/mL
CO[C@@H]1[C@@H](OC(N)=O)[C@@H](O)[C@H](Oc2ccc3c(O)c(NC(=O)c4ccc(O)c(CC=C(C)C)c4)c(=O)oc3c2C)OC1(C)C [NOVOBIOCIN],MIC,[2],0.12 µg/mL
same,Activity,[1],0.25 µg/mL
same,MIC,[3],0.12 µg/mL
same,MIC,[4],8 µg/mL
same,MIC,[5],2 µg/mL
same,MIC,[6],0.25 µg/mL
same,MIC,[7],8 µg/mL
same,MIC,[8],0.25 µg/mL
same,MIC,[9],0.25 µg/mL
COc1cc(O)c2c(c1C)C(=O)N(c1ccc(S(N)(=O)=O)cc1)C2,Activity,[1],1 µg/mL
Oc1ccc(Cl)cc1CNc1cccc(Cl)c1,Activity,[1],8 µg/mL
COc1ccc(N2C(=O)c3c(C)c(OC)cc(O)c3C2CCO)cc1 (centres undefined),Activity,[1],4 µg/mL
COc1cc(O)c2c(c1C)C(=O)N(c1cnc3ccccc3c1)C2,Activity,[1],0.5 µg/mL
COC(=O)c1c(C)c(OC)cc(O)c1CNc1cc(Cl)cc(Cl)c1,Activity,[1],4 µg/mL
COc1cc(O)c2c(c1C)C(=O)N(c1cccc(C(=O)O)c1)C2,Activity,[1],8 µg/mL
Oc1ccc(Br)cc1CNc1ccc(Cl)cc1,Activity,[1],16 µg/mL
COc1ccc(N2C(=O)c3c(C)c(OC)cc(O)c3C2OC)cc1 (centres undefined),Activity,[1],16 µg/mL
COc1cc(O)c2c(c1C)C(=O)N1c3ccc(Cl)cc3[C@@H](O)C[C@H]21,MIC,[2],8 µg/mL
same,Activity,[1],1 µg/mL
same,MIC,[3],8 µg/mL
same,MIC,[4],> 32 µg/mL
same,MIC,[5],32 µg/mL
same,MIC,[6],4 µg/mL
same,MIC,[7],4 µg/mL
same,MIC,[8],16 µg/mL
same,MIC,[9],8 µg/mL
COC(=O)c1c(C)c(OC)cc(O)c1CNc1ccc2ncccc2c1,Activity,[1],8 µg/mL
COc1ccc(N2C(=O)c3c(C)c(OC)cc(O)c3C2CC=O)cc1 (centres undefined),Activity,[1],31 µg/mL
COC(=O)c1c(C)c(OC)cc(O)c1CNc1cccc(Cl)c1,Activity,[1],4 µg/mL
COc1ccc(N2C(=O)c3c(C)c(OC)cc(O)c3C2c2ccc(C)o2)cc1 (centres undefined),Activity,[1],> 63 µg/mL
COc1cc(O)c2c(c1C)C(=O)N1c3c(C)cccc3COC21 (centres undefined),MIC,[2],16 µg/mL
same,Activity,[1],0.5 µg/mL
same,MIC,[3],2 µg/mL
same,MIC,[4],> 32 µg/mL
same,MIC,[5],> 32 µg/mL
same,MIC,[6],32 µg/mL
same,MIC,[7],16 µg/mL
same,MIC,[8],> 32 µg/mL
same,MIC,[9],32 µg/mL
COC(=O)CCSC1c2c(O)cc(OC)c(C)c2C(=O)N1c1ccc(OC)cc1 (centres undefined),Activity,[1],0.5 µg/mL
COc1cc(O)c2c(c1C)C(=O)N1c3ccccc3COC21 (centres undefined),Activity,[1],0.5 µg/mL
same,MIC,[3],> 32 µg/mL
same,MIC,[4],> 32 µg/mL
same,MIC,[5],> 32 µg/mL
same,MIC,[6],> 32 µg/mL
same,MIC,[9],> 32 µg/mL
COC(=O)c1c(C)c(OC)cc(O)c1CNc1ccc(Cl)c(Cl)c1,Activity,[1],2 µg/mL
COc1ccc2c(c1)[C@@H](O)C[C@@H]1c3c(O)cc(OC)c(C)c3C(=O)N21,MIC,[2],16 µg/mL
same,Activity,[1],0.5 µg/mL
same,MIC,[3],32 µg/mL
same,MIC,[4],> 32 µg/mL
same,MIC,[5],> 32 µg/mL
same,MIC,[6],32 µg/mL
same,MIC,[7],16 µg/mL
same,MIC,[8],> 32 µg/mL
same,MIC,[9],> 32 µg/mL
NS(=O)(=O)c1ccc(NCc2cc(Cl)ccc2O)cc1,Activity,[1],63 µg/mL
COc1ccc2c(c1)CC[C@@H]1c3c(O)cc(OC)c(C)c3C(=O)N21,MIC,[2],16 µg/mL
same,Activity,[1],0.5 µg/mL
same,MIC,[3],< 2 µg/mL
same,MIC,[4],> 32 µg/mL
same,MIC,[5],> 32 µg/mL
same,MIC,[6],16 µg/mL
same,MIC,[7],8 µg/mL
same,MIC,[8],> 32 µg/mL
same,MIC,[9],32 µg/mL
COc1ccc(N2C(=O)c3c(C)c(OC)cc(O)c3C2Sc2ncccn2)cc1 (centres undefined),Activity,[1],4 µg/mL
COc1ccc(N2Cc3c(O)cc(OC)c(C)c3C2=O)cc1,Activity,[1],8 µg/mL
COc1cc(O)c2c(c1C)C(=O)N(c1cccc(CC(=O)O)c1)C2,Activity,[1],2 µg/mL
COc1cc(O)c2c(c1C)C(=O)N1c3cccnc3COC21 (centres undefined),MIC,[2],1 µg/mL
same,Activity,[1],0.13 µg/mL
same,MIC,[3],0.5 µg/mL
same,MIC,[4],> 32 µg/mL
same,MIC,[5],32 µg/mL
same,MIC,[6],1 µg/mL
same,MIC,[7],0.5 µg/mL
same,MIC,[8],2 µg/mL
same,MIC,[9],1 µg/mL
COC(=O)c1c(C)c(OC)cc(O)c1CNc1ccc(Cl)cc1,Activity,[1],16 µg/mL
Oc1cccc(CNc2ccc(Cl)cc2)c1O,Activity,[1],16 µg/mL
Oc1c(Cl)cc(Cl)cc1CNc1ccc(Cl)cc1,Activity,[1],16 µg/mL
COc1cc(O)c2c(c1C)C(=O)N(c1cccnc1)C2,Activity,[1],2 µg/mL
COc1cc(O)c2c(c1C)C(=O)N(c1cccc(N)c1)C2,Activity,[1],2 µg/mL
Oc1ccc(CNc2ccc(Cl)cc2)c(O)c1,Activity,[1],16 µg/mL
COc1ccc(N2C(=O)c3c(C)c(OC)cc(O)c3C2c2[nH]c3ccccc3c2C)cc1 (centres undefined),Activity,[1],> 63 µg/mL
COc1cc(O)c2c(c1C)C(=O)N(c1ccc(Cl)c(Cl)c1)C2,Activity,[1],4 µg/mL
COc1cc(O)c2c(c1C)C(=O)N1c3cc4c(cc3C(=O)CC21)OCO4 (centres undefined),Activity,[1],1 µg/mL
same,MIC,[3],32 µg/mL
same,MIC,[4],> 32 µg/mL
same,MIC,[5],> 32 µg/mL
same,MIC,[6],> 32 µg/mL
same,MIC,[9],> 32 µg/mL
CCCCSC1c2c(O)cc(OC)c(C)c2C(=O)N1c1ccc(OC)cc1 (centres undefined),Activity,[1],16 µg/mL
COc1cc(O)c2c(c1C)C(=O)N(c1ccc3ncccc3c1)C2,Activity,[1],1 µg/mL
COc1ccc(N2C(=O)c3c(C)c(OC)cc(O)c3C2Sc2ccc(C)cc2)cc1 (centres undefined),Activity,[1],31 µg/mL
Oc1ccc(Cl)cc1CNc1cc(Cl)cc(Cl)c1,Activity,[1],4 µg/mL
N#Cc1ccc(NCc2cc(Cl)ccc2O)cc1,Activity,[1],2 µg/mL
COc1ccc(N2C(=O)c3c(C)c(OC)cc(O)c3C2c2ccc(CS)o2)cc1 (centres undefined),Activity,[1],> 63 µg/mL
COc1cc(O)c2c(c1Br)C(=O)N1c3ccc(C)cc3COC21 (centres undefined),MIC,[2],8 µg/mL
same,Activity,[1],0.25 µg/mL
same,MIC,[3],2 µg/mL
same,MIC,[4],> 32 µg/mL
same,MIC,[5],16 µg/mL
same,MIC,[6],8 µg/mL
same,MIC,[7],4 µg/mL
same,MIC,[8],8 µg/mL
same,MIC,[9],8 µg/mL
